In ChEMBL document CHEMBL1138852, “Arylpiperazinylalkylpyridazinones and analogues as potent and orally active antinociceptive agents: synthesis and studies on mechanism of action” (J Med Chem, 2006):
Several values for one entry are separate records, joined by “and”; a condition that tells them apart may be missing. Equal values may be shown once. Activity calls are given as the source filed them.

Experiments:
[1] = system: Mus musculus; test: Antinociceptive activity in Swiss Albino mouse at 20 mg/kg, po by writhing test measured as number of writhes; type: functional
Method in brief: (§1)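 Drugs dosed orally 30 min before test, in saline or 1% CMC suspension; yohimbine arm included. 0.6% acetic acid (10 mL/kg) injected i.p., and abdominal constrictions counted for 10 min from 5 min after injection. Values are means of at least two experiments, compared with CMC-treated mice.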

[2] = system: Mus musculus; test: Antinociceptive activity in Swiss Albino mouse at 20 mg/kg, po by writhing test measured as number of writhes in presence of yohimbine; type: functional; method in brief: as §1
[3] = system: Mus musculus; test: Antinociceptive activity in Swiss Albino mouse at 20 mg/kg, po by hot plate assay measured as licking latency; type: functional; design: unit: s
Method in brief: (§2)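 Oral dosing in saline or 1% CMC. Mice placed on a surface held at 52.5 ± 0.1 °C; paw-licking latency (s) timed before treatment and at intervals up to 60 min afterwards. Mice with pretest latency below 12 or above 18 s were excluded. Cutoff 45 s.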

[4] = system: Mus musculus; test: Antinociceptive activity in Swiss Albino mouse at 3 mg/kg, ip by abdominal constriction assay; type: functional, Abdomen; conditions: route intraperitoneal
Method in brief: (§3)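 Acetic acid writhing in mice: 0.6% acetic acid at 10 mL/kg i.p., with stretching movements counted over 10 min starting 5 min after injection. Compound A 1 mg/kg s.c. or antagonists i.p. Drugs in 0.9% saline or dispersed in 1% carboxymethylcellulose. Groups of 10-15 mice, compared against saline/CMC controls.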

[5] = system: Mus musculus; test: Antagonist effect on compound A-induced antinociception in Swiss Albino mouse at 3 mg/kg, ip; type: functional; conditions: route intraperitoneal
Method in brief: (§4)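 Mice given antagonist i.p. (yohimbine 3 mg/kg, BRL-44408 1 mg/kg, ARC-239 10 mg/kg) plus compound A 1 mg/kg s.c., or antagonist plus vehicle. Abdominal constriction test: 0.6% acetic acid (10 mL/kg) i.p., stretching movements counted for 10 min beginning 5 min after injection. Groups of 10-15 mice, compared with saline/CMC controls.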

[6] = system: Mus musculus; test: Antinociceptive activity in Swiss Albino mouse at 3 mg/kg, po by hot plate assay measured as licking latency; type: functional; method in brief: as §2
[7] = system: Mus musculus; test: Antinociceptive activity in Swiss Albino mouse at 3 mg/kg, po by writhing test measured as number of writhes in presence of yohimbine; type: functional
[8] = molecular target: Norepinephrine transporter (Rattus norvegicus, UniProt Q9WTR4); test: Inhibition of [3H]noradrenaline uptake in Sprague-Dawley rat brain synaptosomes; type: functional, subcellular
Method in brief: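 Rat frontal cortex synaptosomes prepared on a sucrose gradient and resuspended in Krebs-type buffer, pH 7.4, with 0.01 mM pargyline. Preincubated 5 min at 37 °C with or without drug, then [3H]-NE added for 6 min. Samples filtered and counted. Active uptake taken as accumulation at 37 °C minus accumulation at 0 °C.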

[9] = species: Mus musculus; test: Impairment in mouse rotarod test; type: functional, organism-based
[10] = molecular target: T1, Alpha-2A adrenergic receptor (Rattus norvegicus, UniProt P22909); test: Binding affinity to adrenergic alpha-2A receptor in Sprague-Dawley rat cortical membranes
T1 sequence (P22909 whole entry): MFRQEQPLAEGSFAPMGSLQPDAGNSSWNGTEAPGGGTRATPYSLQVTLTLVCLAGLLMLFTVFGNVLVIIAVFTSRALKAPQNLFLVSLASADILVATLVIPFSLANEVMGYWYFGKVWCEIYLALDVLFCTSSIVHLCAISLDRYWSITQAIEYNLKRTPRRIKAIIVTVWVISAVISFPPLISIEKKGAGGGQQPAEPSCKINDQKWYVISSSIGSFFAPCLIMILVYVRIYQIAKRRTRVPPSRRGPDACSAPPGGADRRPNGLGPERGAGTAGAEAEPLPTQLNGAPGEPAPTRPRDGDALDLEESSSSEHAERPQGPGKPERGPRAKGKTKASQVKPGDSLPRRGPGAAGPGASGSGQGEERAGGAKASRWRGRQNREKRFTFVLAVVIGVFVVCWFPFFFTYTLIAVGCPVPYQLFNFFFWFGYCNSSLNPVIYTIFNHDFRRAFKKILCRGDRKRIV

[11] = system: Cerebral cortex; test: Increase in noradrenaline release in Sprague-Dawley rat cortical membranes; type: functional
[12] = system: Mus musculus; test: Antinociceptive activity in Swiss Albino mouse at 1 mg/kg, sc by abdominal constriction assay; type: functional, Abdomen; conditions: route subcutaneous; method in brief: as §3
[13] = system: Mus musculus; test: Antagonist effect on compound A-induced antinociception in Swiss Albino mouse at 1 mg/kg, ip; type: functional; conditions: route intraperitoneal; method in brief: as §4
[14] = system: Mus musculus; test: Antinociceptive activity in Swiss Albino mouse at 1 mg/kg, ip by abdominal constriction assay; type: functional, Abdomen; conditions: route intraperitoneal; method in brief: as §3
[15] = system: Mus musculus; test: Antagonist effect on compound A-induced antinociception in Swiss Albino mouse at 10 mg/kg, ip; type: functional; conditions: route intraperitoneal; method in brief: as §4
[16] = system: Mus musculus; test: Antinociceptive activity in Swiss Albino mouse at 30 mg/kg, po by writhing test measured as number of writhes; type: functional; method in brief: as §1
[17] = system: Mus musculus; test: Antinociceptive activity in Swiss Albino mouse at 30 mg/kg, po by hot plate assay measured as licking latency; type: functional; method in brief: as §2
[18] = system: Mus musculus; test: Antinociceptive activity in Swiss Albino mouse at 10 mg/kg, po by writhing test measured as number of writhes; type: functional; method in brief: as §1
[19] = system: Mus musculus; test: Antinociceptive activity in Swiss Albino mouse at 5 mg/kg, po by writhing test measured as number of writhes; type: functional; method in brief: as §1

Sequence of Norepinephrine transporter (Q9WTR4 whole entry): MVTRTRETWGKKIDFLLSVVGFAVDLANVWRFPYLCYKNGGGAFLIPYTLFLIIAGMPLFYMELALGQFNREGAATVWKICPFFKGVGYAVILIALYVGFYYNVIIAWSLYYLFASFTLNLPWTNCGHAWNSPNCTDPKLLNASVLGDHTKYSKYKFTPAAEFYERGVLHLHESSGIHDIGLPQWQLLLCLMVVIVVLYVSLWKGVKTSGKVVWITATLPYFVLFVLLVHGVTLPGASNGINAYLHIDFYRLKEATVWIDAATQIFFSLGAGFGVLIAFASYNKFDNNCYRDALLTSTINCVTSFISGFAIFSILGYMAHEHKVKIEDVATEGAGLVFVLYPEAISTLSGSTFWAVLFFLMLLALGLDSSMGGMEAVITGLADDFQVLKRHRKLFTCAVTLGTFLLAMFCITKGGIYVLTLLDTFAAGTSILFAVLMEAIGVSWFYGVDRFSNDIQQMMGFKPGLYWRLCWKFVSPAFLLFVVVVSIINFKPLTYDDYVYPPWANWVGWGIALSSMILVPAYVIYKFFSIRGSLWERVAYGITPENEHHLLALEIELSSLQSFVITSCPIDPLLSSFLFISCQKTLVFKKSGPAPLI

`O=c1c2ccccc2cnn1CCCN1CCN(c2cccc(Cl)c2)CC1` was tested, and the Activity [1] was 8.2, the Activity [2] was 31.8 and the Activity ([3]; 20 mg/kg) was 28 and 83%.
`Cc1noc2c(-c3ccc([N+](=O)[O-])cc3)nn(CCCN3CCN(c4cccc(Cl)c4)CC3)c(=O)c12` gave an Activity [1] of 26.8.
Work on `CCOC(=O)CCn1nc(-c2ccccc2)c2onc(C)c2c1=O` yielded an Activity [1] of 32.7 and an Activity [3] of 17.4.
Compound `Cc1noc2c(-c3ccccc3)nn(CCC(=O)N3CCN(c4cccc(Cl)c4)CC3)c(=O)c12` has an Activity [1] of 22.1 and an Activity [2] of 41.3.
In the case of `COC(=O)[C@@H]1[C@H]2C[C@H]3c4[nH]c5ccccc5c4CCN3C[C@@H]2CC[C@@H]1O` [YOHIMBINE], the Activity [4] is reported as 28.5, the Activity [5] is reported as 27.8 and the Activity [6] is reported as 15.8. It also gave an Activity [7] of 35.9.
For `Cc1noc2c(-c3ccccc3[N+](=O)[O-])nn(CCCN3CCN(c4cccc(Cl)c4)CC3)c(=O)c12`, the Activity [1] was 31.7.
`Cc1noc2c(-c3ccccc3)nn(CCN3CCN(c4cccc(Cl)c4)CC3)c(=O)c12` was tested, and the Activity [1] was 23.6, the Activity [2] was 37.2 and the Activity [3] was 15.4.
`Cc1noc2c(-c3ccccc3)nn(CCCN3CCN(c4cccc(Cl)c4)CC3)c(=O)c12` was tested, and the IC50 [8] was 130 nM, the Activity [9] was “inactive” and the Ki [10] was > 1000 nM. The Activity [11] was “Dose-dependent effect” and the Activity [12] was 11.6.
With `Cc1noc2c(-c3ccccc3)nn(CC(C)CN3CCN(c4cccc(Cl)c4)CC3)c(=O)c12` (centres undefined) the Activity [1] was 35.5.
In the case of `CC1c2ccccc2CN1CC1=NCCN1` (centres undefined), the Activity [13] is reported as 33.4 and the Activity [14] is reported as 32.9.
For `COc1ccccc1N1CCN(CCN2C(=O)c3ccccc3C(C)(C)C2=O)CC1`, the Activity [15] was 9.6.
`O=C1c2ccccc2C(=O)N1CCCN1CCN(c2cccc(Cl)c2)CC1` was tested, and the Activity [1] was 34.9 and the Activity [3] was 16.2.
`CC(CN1CCN(c2cccc(Cl)c2)CC1)Cn1ncc2ccccc2c1=O` (centres undefined) showed an Activity [1] of 36.7.
For `Cc1noc2c(-c3ccccc3)nn(CCCN3CCN(c4ccc(Cl)cc4)CC3)c(=O)c12`, the Activity [1] was 27.1.
In the case of `Cc1noc2c(-c3ccccc3)nn(CCC(=O)N3CCN(c4ccc(Cl)cc4)CC3)c(=O)c12`, the Activity [1] is reported as 23.5, the Activity [2] is reported as 45.4 and the Activity [3] is reported as 17.2.
In the case of `Cc1noc2c(-c3ccccc3)nnc(SCCCN3CCN(c4ccc(F)cc4)CC3)c12`, the Activity [1] is reported as 28.6.
With `Cc1noc2c(-c3ccccc3)nn(CCCN3CCN(c4ccccn4)CC3)c(=O)c12` the Activity [16] was 30.2 and the Activity [17] was 15.1.
`O=C1c2ccccc2C(=O)N1CCN1CCN(c2ccc(F)cc2)CC1` was tested, and the Activity [1] was 22.6 and the Activity [2] was 37.9.
Compound `O=C1c2ccccc2C(=O)N1CCCN1CCN(c2ccc(F)cc2)CC1` has an Activity [1] of 19.4 and an Activity [3] of 36.5.
`N#Cc1cccc(N2CCN(CCCn3ncc4ccccc4c3=O)CC2)c1` gave an Activity [18] of 17.2.
For `Cc1noc2c(-c3ccccc3)nn(CCCN3CCN(c4ccc(F)cc4)CC3)c(=O)c12`, the Activity [16] was 39.2 and the Activity [17] was 17.6.
`Cc1cc(C)c2c(-c3ccccc3)nn(CCCN3CCN(c4cccc(Cl)c4)CC3)c(=O)c2n1` was tested, and the Activity [1] was 18.
In the case of `O=c1c2ccccc2cnn1CCCCN1CCN(c2cccc(Cl)c2)CC1`, the Activity [1] is reported as 28.5.
Work on `O=c1c2ccccc2cnn1CCCN1CCN(c2ccc(Cl)cc2)CC1` yielded an Activity [1] of 23.9.
`Cc1noc2c(-c3ccccc3N)nn(CCCN3CCN(c4cccc(Cl)c4)CC3)c(=O)c12` was tested, and the Activity [1] was 28 and the Activity [3] was 16.5.
With `Cc1noc2cnn(CCCN3CCN(c4cccc(Cl)c4)CC3)c(=O)c12` the Activity [1] was 11.9, the Activity [2] was 27.4 and the Activity [3] was 27.7.
For `Cc1noc2c(-c3ccccc3)nn(CCCCN3CCN(c4cccc(Cl)c4)CC3)c(=O)c12`, the Activity [1] was 30.6.
`Cc1onc2c(=O)n(CCCN3CCN(c4cccc(Cl)c4)CC3)nc(-c3cccs3)c12` gave an Activity [1] of 16.2.
In the case of `Cc1nn(CCCN2CCN(c3cccc(Cl)c3)CC2)c(=O)c2nn(-c3ccccc3)c(C)c12`, the Activity [1] is reported as 10.3.
For `Cc1noc2cnn(CCCCN3CCN(c4cccc(Cl)c4)CC3)c(=O)c12`, the Activity [19] was 27.2.
